Reference: paper PMC3082038 (Cancer Chemotherapy and Pharmacology, 2010)
Marks after values point to notes of the source that are not given here.

Legend:
[1] = Plasma pharmacokinetics of TSU-68 in phase I patients; assay type: in vivo, human; details: for AUC(0-t) / AUC / Cmax / half-life / Tmax: human, plasma, oral
[2] = system: plasma VEGF; assay: Angiogenesis-related factor: plasma VEGF; assay type: in vivo, human
Outline: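 Plasma and urine were collected from patients before treatment and after day 8 and day 28 of oral test compound dosing, and analysed at a central commercial laboratory. ELISA kits were used for human VEGF (plasma and urine), ELAM-1, VCAM-1 and soluble t-PA. Soluble PAI-1 was measured by latex photometric immunoassay. Values are reported as median (range) per time point.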

[3] = 100 mg/m^2 after meals, previous clinical study; cited from earlier work

For `Cc1[nH]c(/C=C2\C(=O)Nc3ccccc32)c(C)c1CCC(=O)O` [TSU-68, (Z)-5-[(1,2-dihydro-2-oxo-3H-indol-3-ylidene)methyl]-2,4-dimethyl-1H-pyrrole-3-propanoic acid], the “AUC0–t” value ([1]; b.i.d. after meal, 1st dose, 400 mg/m^2, n=6, mean ± SD) was 76.44 ± 23.07 h, the “AUC0–t” value ([1]; b.i.d. after meal, 3rd dose, 200 mg/m^2, n=3, mean ± SD) was 33.28 ± 4.329 h and the “AUC0–t” value ([1]; b.i.d. after meal, 3rd dose, 500 mg/m^2, n=3, mean ± SD) was 45.74 ± 14.59 h. The “C max and AUC after repeated administration versus 1st administration on day 1” value ([1]; b.i.d. regimen, any dose level, days 2 and 28) was “approximately twofold lower”, the AUC(0-t) ([1]; 200 mg/m2, AUC0–t, b.i.d. after meal, 1st dose, 200 mg/m^2, n=3, mean ± SD) was 55200 ± 5360 ng·h/mL and the AUC(0-t) ([1]; 200 mg/m2, AUC0–t, b.i.d. after meal, 56th dose, 200 mg/m^2, n=3, mean ± SD) was 32200 ± 1540 ng·h/mL. For the same compound, the AUC(0-t) ([1]; 200 mg/m2, AUC0–t, t.i.d. after meal, 1st dose, 200 mg/m^2, n=6, mean ± SD) was 37000 ± 18200 ng·h/mL, the AUC(0-t) ([1]; 200 mg/m2, AUC0–t, t.i.d. after meal, 2nd dose, 200 mg/m^2, n=6, mean ± SD) was 31500 ± 12500 ng·h/mL and the AUC ([1]; 200 mg/m2, AUC Day 28, Pt 1, Cervical ca., b.i.d. 200 mg/m^2 (800 mg/day)) was 32800 ng·h/mL. It also gave an AUC ([1]; 200 mg/m2, AUC Day 28, Pt 2, NSCLC, b.i.d. 200 mg/m^2 (800 mg/day)) of 33400 ng·h/mL, an AUC ([1]; 200 mg/m2, AUC Day 28, Pt 13, Colon ca., t.i.d. 200 mg/m^2 (1200 mg/day)) of 25300 ng·h/mL and an AUC ([1]; 200 mg/m2, AUC Day 28, Pt 14, Soft tissue sa., t.i.d. 200 mg/m^2 (600 mg/day)) of 19000 ng·h/mL. It also gave a Cmax ([1]; 200 mg/m2, C max, b.i.d. after meal, 1st dose, 200 mg/m^2, n=3, mean ± SD) of 11200 ± 1150 ng/mL, a Cmax ([1]; 200 mg/m2, C max, b.i.d. after meal, 3rd dose, 200 mg/m^2, n=3, mean ± SD) of 6000 ± 671 ng/mL and a Cmax ([1]; 200 mg/m2, C max, b.i.d. after meal, 56th dose, 200 mg/m^2, n=3, mean ± SD) of 4790 ± 526 ng/mL. The Cmax ([1]; 200 mg/m2, C max, t.i.d. after meal, 1st dose, 200 mg/m^2, n=6, mean ± SD) was 11000 ± 5530 ng/mL, the Cmax ([1]; 200 mg/m2, C max, t.i.d. after meal, 2nd dose, 200 mg/m^2, n=6, mean ± SD) was 7010 ± 2410 ng/mL and the Cmax ([1]; 200 mg/m2, C max, t.i.d. after meal, 84th dose, 200 mg/m^2, n=6, mean ± SD) was 3850 ± 2980 ng/mL. The half-life ([1]; 200 mg/m2, T 1/2, b.i.d. after meal, 1st dose, 200 mg/m^2, n=3, mean ± SD) was 2.37 ± 0.86 h, the half-life ([1]; 200 mg/m2, T 1/2, b.i.d. after meal, 3rd dose, 200 mg/m^2, n=3, mean ± SD) was 2.71 ± 0.471 h and the half-life ([1]; 200 mg/m2, T 1/2, b.i.d. after meal, 56th dose, 200 mg/m^2, N = 2, mean) was 3.47 h. It also gave a half-life ([1]; 200 mg/m2, T 1/2, t.i.d. after meal, 1st dose, 200 mg/m^2, N = 3, mean ± SD) of 2.04 ± 0.461 h, a half-life ([1]; 200 mg/m2, T 1/2, t.i.d. after meal, 2nd dose, 200 mg/m^2, N = 2, mean) of 2.99 h and a Tmax ([1]; 200 mg/m2, T max, b.i.d. after meal, 1st dose, 200 mg/m^2, n=3, mean ± SD) of 3 ± 1 h. The Tmax ([1]; 200 mg/m2, T max, b.i.d. after meal, 3rd dose, 200 mg/m^2, n=3, mean ± SD) was 3.5 ± 2.29 h, the Tmax ([1]; 200 mg/m2, T max, b.i.d. after meal, 56th dose, 200 mg/m^2, n=3, mean ± SD) was 2.67 ± 1.16 h and the Tmax ([1]; 200 mg/m2, T max, t.i.d. after meal, 1st dose, 200 mg/m^2, n=6, mean ± SD) was 3.08 ± 1.43 h. It also gave a Tmax ([1]; 200 mg/m2, T max, t.i.d. after meal, 2nd dose, 200 mg/m^2, n=6, mean ± SD) of 3.67 ± 1.37 h, a Tmax ([1]; 200 mg/m2, T max, t.i.d. after meal, 84th dose, 200 mg/m^2, n=6, mean ± SD) of 2 ± 1.05 h and an AUC ([1]; 200 mg/m^2 t.i.d., AUC Day 28, Pt 18, Colon ca., t.i.d. 200 mg/m^2 (1,200 mg/day)) of 12500 ng·h/mL. For the same compound, the AUC(0-t) ([1]; 400 mg/m2, AUC0–t, b.i.d. after meal, 3rd dose, 400 mg/m^2, n=6, mean ± SD) was 40400 ± 10600 ng·h/mL, the AUC(0-t) ([1]; 400 mg/m2, AUC0–t, b.i.d. after meal, 56th dose, 400 mg/m^2, N = 4, mean ± SD) was 36900 ± 20300 ng·h/mL and the AUC(0-t) ([1]; 400 mg/m2, AUC0–t, t.i.d. after meal, 1st dose, 400 mg/m^2, n=6, mean ± SD) was 41600 ± 21600 ng·h/mL. It also gave an AUC(0-t) ([1]; 400 mg/m2, AUC0–t, t.i.d. after meal, 2nd dose, 400 mg/m^2, n=6, mean ± SD) of 42000 ± 18900 ng·h/mL, an AUC(0-t) ([1]; 400 mg/m2, AUC0–t, t.i.d. after meal, 84th dose, 400 mg/m^2, n=6, mean ± SD) of 31600 ± 16100 ng·h/mL and a Cmax ([1]; 400 mg/m2, C max, b.i.d. after meal, 1st dose, 400 mg/m^2, n=6, mean ± SD) of 17100 ± 6590 ng/mL. It also gave a Cmax ([1]; 400 mg/m2, C max, b.i.d. after meal, 3rd dose, 400 mg/m^2, n=6, mean ± SD) of 8290 ± 2720 ng/mL, a Cmax ([1]; 400 mg/m2, C max, b.i.d. after meal, 56th dose, 400 mg/m^2, N = 4, mean ± SD) of 8410 ± 5870 ng/mL and a Cmax ([1]; 400 mg/m2, C max, t.i.d. after meal, 1st dose, 400 mg/m^2, n=6, mean ± SD) of 12400 ± 5760 ng/mL. For the same compound, the Cmax ([1]; 400 mg/m2, C max, t.i.d. after meal, 2nd dose, 400 mg/m^2, n=6, mean ± SD) was 9340 ± 4510 ng/mL, the Cmax ([1]; 400 mg/m2, C max, t.i.d. after meal, 84th dose, 400 mg/m^2, n=6, mean ± SD) was 4780 ± 1950 ng/mL and the half-life ([1]; 400 mg/m2, T 1/2, b.i.d. after meal, 1st dose, 400 mg/m^2, n=6, mean ± SD) was 2.94 ± 0.692 h. For the same compound, the half-life ([1]; 400 mg/m2, T 1/2, b.i.d. after meal, 3rd dose, 400 mg/m^2, n=6, mean ± SD) was 3.45 ± 1.37 h, the half-life ([1]; 400 mg/m2, T 1/2, b.i.d. after meal, 56th dose, 400 mg/m^2 (6), mean ± SD) was 2.6 ± 0.527 h and the half-life ([1]; 400 mg/m2, T 1/2, t.i.d. after meal, 1st dose, 400 mg/m^2, N = 1) was 2.61 h. The half-life ([1]; 400 mg/m2, T 1/2, t.i.d. after meal, 2nd dose, 400 mg/m^2, N = 3, mean ± SD) was 2.41 ± 1.14 h, the half-life ([1]; 400 mg/m2, T 1/2, t.i.d. after meal, 84th dose, 400 mg/m^2, N = 2, mean) was 2.23 h and the Tmax ([1]; 400 mg/m2, T max, b.i.d. after meal, 1st dose, 400 mg/m^2, n=6, mean ± SD) was 2.67 ± 0.817 h. The Tmax ([1]; 400 mg/m2, T max, b.i.d. after meal, 3rd dose, 400 mg/m^2, n=6, mean ± SD) was 2.67 ± 0.817 h, the Tmax ([1]; 400 mg/m2, T max, b.i.d. after meal, 56th dose, 400 mg/m^2, N = 4, mean ± SD) was 2.38 ± 0.75 h and the Tmax ([1]; 400 mg/m2, T max, t.i.d. after meal, 1st dose, 400 mg/m^2, n=6, mean ± SD) was 3.42 ± 1.2 h. For the same compound, the Tmax ([1]; 400 mg/m2, T max, t.i.d. after meal, 2nd dose, 400 mg/m^2, n=6, mean ± SD) was 3 ± 1.79 h, the Tmax ([1]; 400 mg/m2, T max, t.i.d. after meal, 84th dose, 400 mg/m^2, n=6, mean ± SD) was 2.92 ± 1.2 h and the AUC ([1]; 400 mg/m^2 t.i.d., AUC Day 28, Pt 20, Colon ca., t.i.d. 400 mg/m^2 (1,800 mg/day)) was 46800 ng·h/mL. For the same compound, the AUC(0-t) ([1]; 500 mg/m2, AUC0–t, b.i.d. after meal, 1st dose, 500 mg/m^2, n=3, mean ± SD) was 103000 ± 45600 ng·h/mL, the AUC(0-t) ([1]; 500 mg/m2, AUC0–t, b.i.d. after meal, 56th dose, 500 mg/m^2, n=3, mean ± SD) was 43200 ± 18700 ng·h/mL and the Cmax ([1]; 500 mg/m2, C max, b.i.d. after meal, 1st dose, 500 mg/m^2, n=3, mean ± SD) was 22500 ± 10000 ng/mL. For the same compound, the Cmax ([1]; 500 mg/m2, C max, b.i.d. after meal, 3rd dose, 500 mg/m^2, n=3, mean ± SD) was 8790 ± 2920 ng/mL, the Cmax ([1]; 500 mg/m2, C max, b.i.d. after meal, 56th dose, 500 mg/m^2, n=3, mean ± SD) was 7510 ± 3460 ng/mL and the half-life ([1]; 500 mg/m2, T 1/2, b.i.d. after meal, 1st dose, 500 mg/m^2, n=3, mean ± SD) was 2.35 ± 0.599 h. For the same compound, the half-life ([1]; 500 mg/m2, T 1/2, b.i.d. after meal, 3rd dose, 500 mg/m^2, n=3, mean ± SD) was 3.33 ± 1.16 h, the half-life ([1]; 500 mg/m2, T 1/2, b.i.d. after meal, 56th dose, 500 mg/m^2, N = 1) was 1.82 h and the Tmax ([1]; 500 mg/m2, T max, b.i.d. after meal, 1st dose, 500 mg/m^2, n=3, mean ± SD) was 4 ± 1.73 h. It also gave a Tmax ([1]; 500 mg/m2, T max, b.i.d. after meal, 3rd dose, 500 mg/m^2, n=3, mean ± SD) of 4.33 ± 1.53 h, a Tmax ([1]; 500 mg/m2, T max, b.i.d. after meal, 56th dose, 500 mg/m^2, n=3, mean ± SD) of 3.17 ± 1.44 h and an AUC ([1]; 500 mg/m^2 b.i.d., AUC Day 28, Pt 11, Colon ca., b.i.d. 500 mg/m^2 (1,600 mg/day)) of 44600 ng·h/mL. For the same compound, the “T 1/2” value ([1]; t.i.d. after meal, 84th dose, 200 mg/m^2, N = 5, mean ± SD) was 4.773 ± 2.221^e h, the “AUC0–t” value ([1]; t.i.d. after meal, 84th dose, 200 mg/m^2, n=6, mean ± SD) was 24.75 ± 13.69 h and the “Change of plasma VEGF at day 28 compared to baseline” value ([2]; PD patients (13 pts.), Wilcoxon signed rank-sum test) was “significantly increasing”. The “Plasma VEGF, median” value ([2]; day 8, 23 patients) was 55 pg/mL, the “Plasma VEGF, range” value ([2]; day 8, 23 patients) was under 31 to 278 pg/mL and the “Plasma VEGF, median” value ([2]; day 28, 22 patients) was 63 pg/mL. For the same compound, the “Plasma VEGF, range” value ([2]; day 28, 22 patients) was under 31 to 270 pg/mL and the Absolute bioavailability [3] was 42%.
